RAM inhibit – inhibitors of the yeast RAM network, primary screen, dse1pr::URA3 reporter, 5-FOA selection; S. cerevisiae dse1pr::URA3 reporter, 5-FOA growth OD615, 2 d; analog-sensitive cbk1-as2 kinase mutant strain; inhibition, % at 50 µM; AID 868, 2007; 190,000 compounds, 1.8% hits;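 active = inhibition above a set limit, 3 SD over mean compound inhibition, cut at about 8.4% in these data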;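 also: inhibition rescues growth on 5-FOA so higher OD means more RAM inhibition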
ABCB1 block – ABCB1 efflux pump inhibitors, primary screen, cell-based, multiplex, flow cytometry, ABCG2 counter-screen; ATP-dependent translocase ABCB1 (Homo sapiens), P08183; CCRF-Adr cells, JC-1 efflux; 190,000 compounds, 0.067% hits; inhibition, % at 6.6 µM; in the data active = inhibition above about 40%;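 also: higher value means more JC-1 retained so stronger ABCB1 efflux block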
WT yeast gro inh – growth inhibition of WT strain, primary screen, mitochondrial fusion inhibitor project, WT and mutant strains, chemical genetic | mitochondrial fusion phenotypic screen | inhibition, % at 10 µM | 190,000 compounds, 2.1% hits; in the data active = inhibition above about 58%; tested in S. cerevisiae
ABCG2 inh – ABCG2 efflux pump inhibitors, primary screen, multiplex with ABCB1, IgMXP3 cells, flow cytometry; Broad substrate specificity ATP-binding cassette transporter ABCG2 (Homo sapiens), Q9UNQ0; JC-1 efflux; inhibition, % at 6.6 µM; 190,000 compounds, 0.1% hits;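 active = inhibition above 80%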
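Incubation: cells with compound and JC-1, 10 min at 25 °C, rotating, no wash / Test system: IgMXP3 (ABCG2) plus far-red-tagged CCRF-Adr (ABCB1) cells / Compound dosing: one concentration, 6.6 µM final / Also added: JC-1 fluorescent substrate / Evaluation: efflux inhibition in percent versus controls / Detection: flow cytometry, 530 nm JC-1 signal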
L major viab – Leishmania major promastigote growth inhibition, primary screen; Leishmania major promastigotes, resazurin fluorescence viability; inhibition, % at 10 µM; 200,000 compounds, 9% hits; in the data active = inhibition above about 50%;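 also: promastigotes grown with compound for 44 hours at 28 °C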
Of the large screens only hits and unclear results are named; the others gave an inactive call. An excerpt weighted towards active compounds, which were near 12% of everything screened.

c1cnc(Oc2ccc(-c3nnco3)cc2)cn1	none
COc1ccc(-c2[nH]c(-c3cccc(OC)c3)nc2SCC(=O)NC2CCCC2)cc1	L major viab 58
Cc1ccc(Nc2nc(N)nc(CN3CCCCCC3)n2)c(C)c1	none
CC(C)NCC(O)COC1CCC(C(C)(C)C)CC1 (stereo not given)	L major viab 90
Cc1cc(Br)ccc1OCCn1ccnc1	L major viab 72
CC(C)(c1ccccc1)c1ccc(OCCn2cnc3ccccc3c2=O)cc1	RAM inhibit 8.7 (no result: WT yeast gro inh)
Cc1cc2nnn(-c3nnc(-c4ccccc4)c4ccccc34)c2cc1C	none
COc1ccc(C(=O)C(OC(=O)c2ccccc2Cl)c2ccccc2)cc1 (stereo not given)	RAM inhibit 10.7
c1ccc(CN2CCC(Nc3nc(-c4cccnc4)nc4ccccc34)CC2)cc1	L major viab 97.9
S=C(NCCN1CCOCC1)N/N=C/c1ccccc1	none
COc1ccc(N2CCN(CCCNC(=O)C3CCC(CNc4nc(=S)[nH]c5ccccc45)CC3)CC2)cc1 (stereo not given)	L major viab 86
O=C(Nc1ccc(Br)cc1)c1cccn1-c1ncc(C(F)(F)F)cc1Cl	WT yeast gro inh 78
COCn1ccnc1C(O)(c1ccc(OC)cc1)c1ccc(OC)cc1	none
C=CCNC(=S)Nc1ccc(C)c(S(=O)(=O)N2CCCCC2)c1	none
COc1cccc(/C=C/C(=O)OCC(=O)Nc2cccc(S(=O)(=O)N(C)C)c2)c1	none
COc1cc(/C=C2\SC(=S)N(Nc3ccccc3)C2=O)ccc1O	WT yeast gro inh 86
COc1ccc(S(=O)(=O)n2ccc(-c3cnc(-c4ccccc4)s3)n2)cc1	RAM inhibit 9.3
O=C1c2ccccc2CC1(Cc1ccccc1)Cc1ccccc1	WT yeast gro inh 73
COc1ccc(C(=O)Oc2ccc(C(=S)N3CCOCC3)cc2)cc1	none
O=C(NCCc1ccccc1)C1CCN(Cc2ccccc2F)CC1	L major viab 71
Cc1ccc(C)c(N=Nc2ccc(O)c3ncccc23)c1	L major viab 100
O=C(CCc1nnc(CCC2CCCCC2)o1)NCCc1cccnc1	none
Cc1ccc(CC2SC(=Nc3ccccc3)N(c3ccccc3)C2=O)cc1 (stereo not given)	WT yeast gro inh 61, L major viab 53
CCN(CC)S(=O)(=O)c1cc(NS(=O)(=O)c2cc(Cl)ccc2Cl)ccc1C	RAM inhibit 11, L major viab 51
COc1ccc(S(=O)(=O)N2CCC(C(=O)N3CCOCC3)CC2)cc1Cl	none
Cc1ccc(C(=O)/C=C/c2ccc(F)cc2)o1	L major viab 97.8
Cc1ccc(CSCCNC(=O)c2ccc(NS(C)(=O)=O)cc2)cc1	none
CCOC(=O)c1c(N)sc(-c2ccccc2)c1C	none
CC(C(=O)NCC1CCCCC1)N(C)CC(=O)Nc1ccc(N2CCOCC2)cc1 (stereo not given)	none
N#C/C(=C/c1cn(-c2ccccc2)nc1-c1cccc(OCc2ccccc2)c1)C(=O)NCCCn1ccnc1	L major viab 100
O=C(CCS(=O)(=O)c1ccc(Cl)cc1)NCCc1c[nH]c2ccccc12	none
COc1cccc(N2CCN(c3cnc4ccccc4n3)CC2)c1	L major viab 70
Cc1ccc(C)c(S(=O)(=O)Nc2cc(SCC(=O)O)c(O)c3ccccc23)c1	L major viab 99.7
c1ccc(Nc2nc(N3CCCCC3)nc(N3CCCCC3)n2)cc1	none
O=C1c2ccc3c4c(ccc(c24)C(=O)N1CCCCO)C(=O)N(CCCCO)C3=O	L major viab 100
C/C(=N\NC(=O)Nc1ccccc1)c1ccc2ccccc2c1	none
CC(C)Oc1ccc(C(=O)NC2(C(F)(F)F)NC(=O)N(CCCc3ccccc3)C2=O)cc1 (stereo not given)	WT yeast gro inh 65
FC(F)(F)c1ccc(/C=N/N2CCN(Cc3ccccc3)CC2)cc1	L major viab 54
O=C(c1cccs1)N1N=C(c2ccccc2)CC1c1ccc(O)cc1 (stereo not given)	none
CC(C)NC(=O)c1onc(CSc2cccc(Cl)c2)c1C(=O)O	none
Cc1nc(-c2ccccc2)sc1C(=O)/C=C/c1ccc(Cl)cc1	L major viab 63.5
COc1ccc(S(=O)(=O)NCCOc2cccc3cccnc23)cc1OC	none
CC(=O)c1ccc(OCC(=O)NCc2ccc(F)cc2)cc1	none
Cc1ccc(Nc2nc(N3CCN(C)CC3)nc(N)c2[N+](=O)[O-])cc1C	WT yeast gro inh 83, L major viab 97
CCn1ncc(/C=N/NC(=O)c2cc(Cl)ccc2OC)c1C	none
COc1ccc(-c2cc(C#N)nc(N3CCNCC3)n2)cc1	L major viab 100.5
CC(C)Oc1ccc(C(CC(=O)O)n2cnnn2)cc1 (stereo not given)	none
OCCC1CN(CCCn2cccn2)CCN1Cc1ccccc1 (stereo not given)	none
COc1cccc(NC(=O)CN(c2ccc(C)cc2)S(=O)(=O)c2c(C)nn(C)c2C)c1	none
COc1ccccc1OCCCOc1c(C)cc(C)cc1Br	none
Cc1ccc2[nH]c(=O)c(C(c3nnnn3CCc3ccccc3)N3CCOCC3)cc2c1 (stereo not given)	L major viab 96.8
Cc1cccc(NS(=O)(=O)c2ccc3c(c2)OCCO3)c1	L major viab 74
CCN(Cc1ccccc1)S(=O)(=O)c1cc(C(=O)NC2CCCCCC2)ccc1OC	L major viab 95
CCOc1ccc(C(=O)Nc2ccc(NC(=O)c3cccs3)cc2)cc1[N+](=O)[O-]	RAM inhibit 10
COc1ccc2c(-c3ccccc3)cc(SC(C)C(N)=O)nc2c1 (stereo not given)	L major viab 81
O=C(CSc1nnnn1C1CCCCC1)Nc1ccccc1N1CCOCC1	L major viab 60.3
CCOc1cc(S(=O)(=O)Nc2ccc(Cl)cn2)ccc1Cl	none
CCOc1ccccc1CNC(=O)c1ccc(Sc2ccc(Cl)cc2)c(NC(C)=O)c1	WT yeast gro inh 65, L major viab 85
COc1ccc(NC(=S)N(CCCN2CCN(C)CC2)Cc2cccs2)cc1	none
CNC(=O)c1ccccc1-c1cn(C)c2ccccc2c1=O	none
Cc1ccc(C=Nc2ccc(N(C)C)cc2)o1	L major viab 80.2
CCOC(=O)c1c(-c2ccccc2)csc1NC(=O)CSc1nnnn1C	none
CSCCC1NC(=O)N(C(C)C(=O)Nc2cc(Cl)cc(Cl)c2)C1=O (stereo not given)	none
O=C(N/N=C/c1ccc(Br)o1)c1cc([N+](=O)[O-])cc([N+](=O)[O-])c1	L major viab 94
Cc1ccc(NS(=O)(=O)c2ccc3c(c2)c(=O)n(C)c(=O)n3C)cc1F	L major viab 68

Screens as filed in PubChem.
